Test results from PMC7275135 (Applied Microbiology and Biotechnology, 2020).
Where a SMILES comes first, the peptide text is derived from it.

Experiments:
[1] = tested on: S. epidermidis ATCC 12228; test: MIC, microtiter plate assay; assay type: cell-based, Staphylococcus epidermidis; details: triplicate
Gram-positive bacteria = test: MIC range over the Gram-positive strains; assay type: cell-based; details: S. aureus CVCC 546, S. epidermidis ATCC 12228, S. pneumoniae CVCC 2350, S. suis CVCC 3928
MEECs = test: Cytotoxicity, MTT assay; assay type: cell-based, mouse; details: 256 μg/mL, n = 4
S. aureus CVCC 546 [2] = test: Membrane depolarization, Rhodamine 123 flow cytometry; assay type: cell-based, Staphylococcus aureus; details: 2 h, 10^8 CFU/mL
[3] = tested on: intracellular S. aureus CVCC 546; test: Intracellular antimicrobial activity in MEECs; assay type: cell-based, Staphylococcus aureus; details: 24 h treatment, dose-dependent, colony counting
Outline: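 MEECs in antibiotic-free DMEM, seeded at 2.5 × 10^5 cells/mL and grown 24 h, then infected with an equal volume of S. aureus CVCC 546 (2.5 × 10^7 CFU/mL) for 0.5 h. Extracellular bacteria killed with lysostaphin 50 μg/mL for 1 h, then PBS wash.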

[4] = tested on: LTA-induced cytokines from RAW 264.7; test: LTA neutralization, cytokine ELISA; assay type: cell-based, mouse; details: RAW 264.7, LTA-stimulated, 25-μg/mL
S. aureus CVCC 546 [5] = test: S. aureus-induced endometritis model of mice; assay type: in vivo, mouse; details: 10-mg/kg

CC[C@H](C)[C@@H]1NC(=O)[C@@H]2CSSC[C@@H](C(=O)N[C@@H](CCCNC(=N)N)C(=O)N[C@@H](CCCCN)C(=O)O)NC(=O)[C@H](CC(N)=O)NC(=O)[C@@H]3CSSC[C@H](NC(=O)[C@H](C)NC(=O)[C@H](C)NC(=O)[C@H](Cc4c[nH]cn4)NC(=O)CNC(=O)[C@H](C(C)C)NC(=O)[C@H](CCCCN)NC(=O)[C@H](Cc4ccccc4)NC(=O)[C@@H]4CCCN4C(=O)[C@H](CO)NC(=O)[C@H](CC(C)C)NC(=O)[C@H](CC(C)C)NC(=O)[C@H](CC(=O)O)NC(=O)[C@@H](NC(=O)[C@@H](NC(=O)[C@H](C)N)[C@@H](C)O)CSSC[C@H](NC(=O)[C@H](Cc4c[nH]c5ccccc45)NC(=O)CNC(=O)CNC(=O)[C@H](CCCNC(=N)N)NC(=O)[C@H](CCCCN)NC(=O)CNC(=O)[C@H](CCCNC(=N)N)NC(=O)[C@H](C)NC1=O)C(=O)N[C@@H](CC(=O)O)C(=O)N[C@@H](CCCCN)C(=O)N[C@@H](CCCNC(=N)N)C(=O)N[C@@H](C)C(=O)N[C@@H](C(C)C)C(=O)N3)C(=O)N[C@@H](C)C(=O)N[C@@H](C)C(=O)N[C@@H](Cc1c[nH]cn1)C(=O)N2 [DLP4] (HELM PEPTIDE1{A.T.C.D.L.L.S.P.F.K.V.G.H.A.A.C.A.A.H.C.I.A.R.G.K.R.G.G.W.C.D.K.R.A.V.C.N.C.R.K}$PEPTIDE1,PEPTIDE1,3:R3-30:R3|PEPTIDE1,PEPTIDE1,16:R3-36:R3|PEPTIDE1,PEPTIDE1,20:R3-38:R3$$$V2.0; N-terminus assumed)
MICs [1]: 14.99 µM
MICs (range over strains) (Gram-positive bacteria): 3.75~14.99 μM
cell viability toward MEECs (MEECs): 74.14%

CN[C@H](CC(C)C)C(=O)N[C@H]1C(=O)N[C@@H](CC(N)=O)C(=O)N[C@H]2C(=O)N[C@H]3C(=O)N[C@H](C(=O)N[C@H](C(=O)O)c4cc(O)cc(O)c4-c4cc3ccc4O)[C@H](O)c3ccc(c(Cl)c3)Oc3cc2cc(c3O[C@@H]2O[C@H](CO)[C@@H](O)[C@H](O)[C@H]2O[C@H]2C[C@](C)(N)[C@H](O)[C@H](C)O2)Oc2ccc(cc2Cl)[C@H]1O [vancomycin]
cell viability toward MEECs (MEECs): 90.15%
Rh 123 fluorescence intensity increased by (S. aureus CVCC 546 [2]; 1 × MIC): 23.1%
Rh 123 fluorescence intensity increased by (S. aureus CVCC 546 [2]; 2 × MIC): 26.6%
killing of S. aureus CVCC 546 in MEEC cells [3]: over 99%
IL-10 increased by [4]: 81.26%
histopathology of uteri (H&E) (S. aureus CVCC 546 [5]): Only a small amount of scattered inflammatory cells were observed in part of uterus
